From ChEMBL document CHEMBL6103596, “Design, Synthesis, and Biological Evaluation of BODIPY-Caged Resiquimod as a Dual-Acting Phototherapeutic” (J Med Chem, 2025)
The source made the active and inactive calls. The calls are words filed in the database; no cut-off is given here.

Legend:
[1] = target: T1, Toll-like receptor 7 (Homo sapiens) (UniProt Q9NYK1); test: Activation of TLR7 in human AD293 cells assessed as IkappaB-alpha degradation at 10 uM preincubated with NAC followed by compound addition and measured after 30 mins under 650nm red light irradiation by Western blot analysis; assay type: cell-based; conditions: filed as activator
T1 sequence (whole entry): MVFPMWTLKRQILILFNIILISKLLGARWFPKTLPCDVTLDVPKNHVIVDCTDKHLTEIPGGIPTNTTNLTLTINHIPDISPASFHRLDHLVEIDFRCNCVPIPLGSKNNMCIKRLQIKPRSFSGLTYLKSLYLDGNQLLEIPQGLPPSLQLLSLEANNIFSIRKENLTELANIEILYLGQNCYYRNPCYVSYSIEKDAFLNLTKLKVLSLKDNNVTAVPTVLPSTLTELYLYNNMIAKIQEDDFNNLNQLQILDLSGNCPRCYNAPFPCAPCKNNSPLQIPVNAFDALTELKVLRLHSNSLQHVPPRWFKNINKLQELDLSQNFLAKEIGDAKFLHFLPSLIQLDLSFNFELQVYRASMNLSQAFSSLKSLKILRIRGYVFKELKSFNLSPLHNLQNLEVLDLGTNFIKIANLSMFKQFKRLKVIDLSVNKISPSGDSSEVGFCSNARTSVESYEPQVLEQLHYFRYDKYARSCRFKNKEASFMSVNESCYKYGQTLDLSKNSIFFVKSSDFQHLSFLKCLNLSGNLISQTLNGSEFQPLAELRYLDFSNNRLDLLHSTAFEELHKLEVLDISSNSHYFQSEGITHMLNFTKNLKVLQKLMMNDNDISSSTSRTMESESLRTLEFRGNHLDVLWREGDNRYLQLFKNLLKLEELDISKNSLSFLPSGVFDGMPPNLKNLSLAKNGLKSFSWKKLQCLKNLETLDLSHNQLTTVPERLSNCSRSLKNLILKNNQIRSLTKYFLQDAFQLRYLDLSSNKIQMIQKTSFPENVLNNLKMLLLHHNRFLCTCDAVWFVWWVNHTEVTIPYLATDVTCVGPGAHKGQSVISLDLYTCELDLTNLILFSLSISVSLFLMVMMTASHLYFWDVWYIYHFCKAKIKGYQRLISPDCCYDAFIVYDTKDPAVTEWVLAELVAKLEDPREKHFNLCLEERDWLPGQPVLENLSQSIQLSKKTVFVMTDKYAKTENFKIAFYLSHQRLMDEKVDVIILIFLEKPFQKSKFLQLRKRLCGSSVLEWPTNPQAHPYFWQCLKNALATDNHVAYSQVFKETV
How it was run: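 Stable TLR7-expressing AD293 line made by TLR7 plasmid transfection and hygromycin B selection (250 μg/mL, 10 days). Cells pretreated with N-acetyl-cysteine, then given 10 μM compound, with or without 30 min 650 nm red-light irradiation. Lysates run on 10% SDS-PAGE and blotted to PVDF. Total IκB probed (1:1000) with GAPDH loading control, ECL detection. Means of three experiments.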

[2] = Thermal stability of compound in DMSO-d6 at 37.5 degree C measured after 1 day by 1H NMR spectroscopy analysis relative to control; assay type: physicochemical; conditions: 24 h
How it was run: (§1)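 Compound in DMSO-d6 followed by 1H NMR. Degradation taken from the intensity of three signals (one resiquimod, one BODIPY, and the linkage NH), each relative to the DMSO-d6 internal standard, and the three averaged.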

[3] = tested on: AD293; test: Cytotoxicity against human AD293 cells assessed as cell viability at 0.1 to 10 uM incubated for 24 hrs by MTT assay; assay type: toxicity, cell-based; conditions: ad293, 24 h, dose 0.1-10 µM
How it was run: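 AD293 cells seeded at 4 × 10^4 cells/well in DMEM with 10% FBS. Next day, compound (100 nM, 1 μM, 10 μM) or vehicle added in serum-free DMEM for 24 h, no irradiation. MTT (5 mg/mL reagent) added for 3 h at 37 °C, formazan dissolved in DMSO, absorbance read at 590 nm. Triplicate wells, four independent experiments.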

[4] = Dark toxicity in human A549 cells assessed as cell viability at 10 uM under dark condition and measured after 72 hrs by CCK-8 method relative to control; assay type: cell-based; conditions: read-out: Activity
How it was run: (§2)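 A549, HaCaT and HeLa cells seeded at 2 × 10^3 cells/well in phenol red-free DMEM with 10% FBS. After 24 h, medium replaced with 1% DMSO containing 10 μM compound. After 90 min, one plate kept dark and one exposed to 530 or 650 nm LED (30 mW) for 15 min. Plates incubated 72 h, then CCK-8 read at 450 nm. Viability taken relative to dark control. Triplicates (HaCaT six).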

[5] = tested on: AD293; test: Effect on morphological changes in human AD293 cells at 10 uM; assay type: functional, cell-based
How it was run: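 AD293 cells treated with 10 μM compound, followed by LED irradiation or kept unirradiated, then morphology examined by microscopy.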

[6] = Dark toxicity in human HeLa cells assessed as cell viability at 10 uM under dark condition and measured after 72 hrs by CCK-8 method relative to control; assay type: cell-based; conditions: read-out: Activity; how it was run: as §2
[7] = Phototoxicity in human A549 cells assessed as cell viability at 10 uM under 530 ot 650nm 30 mW LED light irradiation and measured after 72 hrs by CCK-8 method relative to control; assay type: functional; conditions: A549, light or radiation study, read-out: Activity; how it was run: as §2
[8] = Drug uptake in human AD293 cells assessed as increase in red fluorescence at 10 uM measured after 40 mins by fluorescence imaging based analysis; assay type: ADME, cell-based; conditions: ad293, 40 min
[9] = Induction of superoxide anion radical assessed as DMPO-O2 radical adduct formation under light irradiation measured after 10 mins by ESR spectra analysis; assay type: functional
How it was run: (§3)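 ESR spectra recorded with DMPO as spin trap to detect superoxide and/or hydroxyl radical adducts, before and after 10 min irradiation of compound.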

[10] = Thermal stability of compound in DMSO-d6 at 37.5 degree C measured before 24 hrs by 1H NMR spectroscopy analysis; assay type: physicochemical; how it was run: as §1
[11] = Photophysical property of the compound assessed as fluorescence quantum yield; assay type: physicochemical
[12] = Upregulation of iNOS mRNA expression in mouse RAW264.7 cells assessed as fold change at 100 nM preincubated with NAC followed by compound addition and measured after 30 mins under 650nm LED light irradiation by real-time PCR analysis; assay type: functional; conditions: 0.5 h
How it was run: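 RAW264.7 cells seeded at 0.3 million per 35 mm dish. Next day, pretreated with 10 mM N-acetyl-cysteine for 30 min, then given 100 nM compound and 650 nm LED light for 30 min. Total RNA taken 24 h later and reverse transcribed with random primers. SYBR real-time PCR run for 40 cycles (95/60/72 °C). Quantities calculated by the Ct method. Results given as fold change, means ± SD.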

[13] = Photosensitizing ability of the compound assessed as singlet oxygen quantum yield under 600nm monochromatic light irradiation by DPBF based assay relative to control; assay type: functional
How it was run: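 Singlet oxygen generation followed by the decrease in DPBF absorbance under irradiation. DPBF (20–25 μm) used at 5–10-fold excess over compound (2.5–5 μm).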

[14] = Induction of hydroxyl radical assessed as DMPO-OH radical adduct formation under dark condition measured after 10 mins by ESR spectra analysis; assay type: functional; how it was run: as §3
[15] = Induction of hydroxyl radical assessed as DMPO-OH radical adduct formation under light irradiation measured after 10 mins by ESR spectra analysis; assay type: functional; how it was run: as §3

- Activity [1]: Active
- Activity [2]: 7%
- Drug uptake [8]: Active
- Activity [10]: Not_active
- Activity [11]: 0.411
Structure (SMILES): CCOCc1nc2c(NC(=O)OCC3=C4C(C)=CC(/C=C/c5ccc(OCCOCCOCCOC)cc5)=[N+]4[B-](C)(C)n4c(/C=C/c5ccc(OCCOCCOCCOC)cc5)cc(C)c43)nc3ccccc3c2n1CC(C)(C)O
- Activity [3]: Non-toxic
- viability at 72 h, 10 µM [4]: 2%
- Activity [5]: inactive
- viability at 72 h, 10 µM [6]: 4%
- viability at 10 µM [7]: 55%
- Activity [9]: inactive
- fold change (FC) [12]: ~4
- Activity [13]: 1.2%
- Activity [14]: inactive
- Activity [15]: inactive
